# Source: ChEMBL document CHEMBL2401620, “Molecular design, synthesis and biological evaluation of BP-O-DAPY and O-DAPY derivatives as non-nucleoside HIV-1 reverse transcriptase inhibitors” (Eur J Med Chem, 2013)
# Tested on: Human immunodeficiency virus 1
# Assay: Antiviral activity against HIV1 3B infected in human MT4 cells assessed as inhibition of virus-induced cytopathic effect after 5 days by MTT assay
# Assay type: functional, organism-based
# Details: Human immunodeficiency virus 1, 3B, MT4, 120 h
# In short: (§1)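 MT-4 cells, spun 5 min at 220 g, resuspended at 6 × 10⁵ cells/mL, infected with virus stock at 100-300 CCID50. Serial 5-fold compound dilutions were added at the start, in triplicate wells. After 5 days, viability was read by MTT reduction at 540 and 690 nm.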
row,SMILES,EC50 [nM]
1,Cc1cnc(Nc2ccc(C#N)cc2)nc1Oc1ccc(OCc2ccccc2)cc1,> 170000
2,Cc1cc(Oc2ccc(OCc3ccccc3)cc2)nc(Nc2ccc(C#N)cc2)n1,4310
3,COc1ccc(C(=O)c2ccccc2)c(Oc2ccnc(Nc3ccc(C#N)cc3)n2)c1,> 760
4,Cc1ccc(C(=O)c2cc(Cl)ccc2Oc2cc(C)nc(Nc3ccc(C#N)cc3)n2)cc1,> 26600
5,COc1ccc(C(=O)c2ccccc2)c(Oc2nc(Nc3ccc(C#N)cc3)ncc2C)c1,≥ 3510
6,Cc1cc(Oc2ccc(C(=O)c3ccc(O)cc3)cc2)nc(Nc2ccc(C#N)cc2)n1,≥ 5180
7,COCCc1ccc(Oc2ccnc(Nc3ccc(C#N)cc3)n2)cc1,260
8,COCCc1ccc(Oc2nc(Nc3ccc(C#N)cc3)ncc2C)cc1,60
9,Cc1cc(C)cc(C(=O)c2cc(Cl)ccc2Oc2ccnc(Nc3ccc(C#N)cc3)n2)c1,790
10,CC(C)Nc1cccnc1N1CCN(C(=O)c2cc3cc(NS(C)(=O)=O)ccc3[nH]2)CC1 [DELAVIRDINE],110
11,N#Cc1ccc(Nc2nccc(Oc3ccc(OCc4ccccc4)cc3)n2)cc1,46100
12,Cc1ccccc1C(=O)c1cc(Cl)ccc1Oc1nc(Nc2ccc(C#N)cc2)ncc1C,1090
13,Cc1ccccc1C(=O)c1cc(Cl)ccc1Oc1ccnc(Nc2ccc(C#N)cc2)n1,1360

# Tested on: not listed separately
# Assay: Selectivity index, ratio of CC50 for human MT4 cells to EC50 for HIV1 3B
# Assay type: toxicity, cell-based
# Details: read-out: Ratio CC50/EC50
# In short: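 SI is CC50 in mock-infected MT-4 cells divided by EC50 against HIV-1 IIIB. Both come from the same 5-day MTT assay, with serial 5-fold dilutions in triplicate wells.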
row,SMILES,selectivity ratio
1,Cc1cnc(Nc2ccc(C#N)cc2)nc1Oc1ccc(OCc2ccccc2)cc1,29
2,Cc1cc(Oc2ccc(OCc3ccccc3)cc2)nc(Nc2ccc(C#N)cc2)n1,6
3,COc1ccc(C(=O)c2ccccc2)c(Oc2ccnc(Nc3ccc(C#N)cc3)n2)c1,< 1
4,Cc1ccc(C(=O)c2cc(Cl)ccc2Oc2cc(C)nc(Nc3ccc(C#N)cc3)n2)cc1,< 1
5,COc1ccc(C(=O)c2ccccc2)c(Oc2nc(Nc3ccc(C#N)cc3)ncc2C)c1,≤ 2
6,Cc1cc(Oc2ccc(C(=O)c3ccc(O)cc3)cc2)nc(Nc2ccc(C#N)cc2)n1,≤ 6
7,COCCc1ccc(Oc2ccnc(Nc3ccc(C#N)cc3)n2)cc1,359
8,COCCc1ccc(Oc2nc(Nc3ccc(C#N)cc3)ncc2C)cc1,> 6260
9,Cc1cc(C)cc(C(=O)c2cc(Cl)ccc2Oc2ccnc(Nc3ccc(C#N)cc3)n2)c1,36
10,N#Cc1ccc(Nc2nccc(Oc3ccc(OCc4ccccc4)cc3)n2)cc1,> 7
11,Cc1ccccc1C(=O)c1cc(Cl)ccc1Oc1nc(Nc2ccc(C#N)cc2)ncc1C,22
12,Cc1ccccc1C(=O)c1cc(Cl)ccc1Oc1ccnc(Nc2ccc(C#N)cc2)n1,21

# Tested on: Human immunodeficiency virus 1
# Assay: Ratio of nevirapine EC50 to compound EC50 for HIV1 3B
# Assay type: functional
# Details: not given
row,SMILES,Ratio EC50
1,COCCc1ccc(Oc2nc(Nc3ccc(C#N)cc3)ncc2C)cc1,1.8

# Tested on: not listed separately
# Assay: Cytotoxicity against human MT4 cells after 5 days by MTT assay
# Assay type: cell-based
# Details: not given
# In short: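 Mock-infected MT-4 cells at 6 × 10⁵ cells/mL received medium instead of virus, with serial 5-fold compound dilutions in triplicate. After 5 days, viability was read by MTT at 540 and 690 nm.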
row,SMILES,CC50 at 120 h [µM]
1,Cc1cnc(Nc2ccc(C#N)cc2)nc1Oc1ccc(OCc2ccccc2)cc1,170
2,Cc1cc(Oc2ccc(OCc3ccccc3)cc2)nc(Nc2ccc(C#N)cc2)n1,27.7
3,COc1ccc(C(=O)c2ccccc2)c(Oc2ccnc(Nc3ccc(C#N)cc3)n2)c1,0.76
4,Cc1ccc(C(=O)c2cc(Cl)ccc2Oc2cc(C)nc(Nc3ccc(C#N)cc3)n2)cc1,26.6
5,COc1ccc(C(=O)c2ccccc2)c(Oc2nc(Nc3ccc(C#N)cc3)ncc2C)c1,7.42
6,Cc1cc(Oc2ccc(C(=O)c3ccc(O)cc3)cc2)nc(Nc2ccc(C#N)cc2)n1,32
7,COCCc1ccc(Oc2ccnc(Nc3ccc(C#N)cc3)n2)cc1,93.2
8,COCCc1ccc(Oc2nc(Nc3ccc(C#N)cc3)ncc2C)cc1,> 347
9,Cc1cc(C)cc(C(=O)c2cc(Cl)ccc2Oc2ccnc(Nc3ccc(C#N)cc3)n2)c1,28.8
10,CC(C)Nc1cccnc1N1CCN(C(=O)c2cc3cc(NS(C)(=O)=O)ccc3[nH]2)CC1 [DELAVIRDINE],> 36.2
11,N#Cc1ccc(Nc2nccc(Oc3ccc(OCc4ccccc4)cc3)n2)cc1,> 317
12,Cc1ccccc1C(=O)c1cc(Cl)ccc1Oc1nc(Nc2ccc(C#N)cc2)ncc1C,24.2
13,Cc1ccccc1C(=O)c1cc(Cl)ccc1Oc1ccnc(Nc2ccc(C#N)cc2)n1,28.8

# Tested on: Human immunodeficiency virus 1
# Assay: Antiviral activity against HIV1 RES056 expressing RT K103N/Y181C mutant infected in human MT4 cells assessed as inhibition of virus-induced cytopathic effect after 5 days by MTT assay
# Assay type: functional, organism-based
# Details: Human immunodeficiency virus 1, RES056, MT4, 120 h
# In short: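 MT-4 cells, exponentially growing, spun 5 min at 220 g and resuspended at 6 × 10⁵ cells/mL, then infected with 100-300 CCID₅₀ virus stock. Serial 5-fold compound dilutions were added from 10× stocks, in triplicate alongside mock-infected wells. Viability was read by MTT at 540 and 690 nm. EC₅₀ is the concentration giving 50% protection from cytopathic effect, using median OD of three wells.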
row,SMILES,EC50 [µM]
1,Cc1cnc(Nc2ccc(C#N)cc2)nc1Oc1ccc(OCc2ccccc2)cc1,> 170
2,Cc1cc(Oc2ccc(OCc3ccccc3)cc2)nc(Nc2ccc(C#N)cc2)n1,> 27.7
3,COc1ccc(C(=O)c2ccccc2)c(Oc2ccnc(Nc3ccc(C#N)cc3)n2)c1,> 0.76
4,Cc1ccc(C(=O)c2cc(Cl)ccc2Oc2cc(C)nc(Nc3ccc(C#N)cc3)n2)cc1,> 26.6
5,COc1ccc(C(=O)c2ccccc2)c(Oc2nc(Nc3ccc(C#N)cc3)ncc2C)c1,> 7.42
6,Cc1cc(Oc2ccc(C(=O)c3ccc(O)cc3)cc2)nc(Nc2ccc(C#N)cc2)n1,> 32
7,COCCc1ccc(Oc2ccnc(Nc3ccc(C#N)cc3)n2)cc1,≥ 93.2
8,COCCc1ccc(Oc2nc(Nc3ccc(C#N)cc3)ncc2C)cc1,> 347
9,Cc1cc(C)cc(C(=O)c2cc(Cl)ccc2Oc2ccnc(Nc3ccc(C#N)cc3)n2)c1,> 28.8
10,CC(C)Nc1cccnc1N1CCN(C(=O)c2cc3cc(NS(C)(=O)=O)ccc3[nH]2)CC1 [DELAVIRDINE],> 36.2
11,N#Cc1ccc(Nc2nccc(Oc3ccc(OCc4ccccc4)cc3)n2)cc1,> 317
12,Cc1ccccc1C(=O)c1cc(Cl)ccc1Oc1nc(Nc2ccc(C#N)cc2)ncc1C,> 24.2
13,Cc1ccccc1C(=O)c1cc(Cl)ccc1Oc1ccnc(Nc2ccc(C#N)cc2)n1,> 28.8

# Tested on: Human immunodeficiency virus 2
# Assay: Antiviral activity against HIV2 ROD infected in human MT4 cells assessed as inhibition of virus-induced cytopathic effect after 5 days by MTT assay
# Assay type: functional, organism-based
# Details: Human immunodeficiency virus 2, ISOLATE ROD, MT4, 120 h
# In short: as §1
row,SMILES,EC50 [µM]
1,Cc1cnc(Nc2ccc(C#N)cc2)nc1Oc1ccc(OCc2ccccc2)cc1,> 170
2,Cc1cc(Oc2ccc(OCc3ccccc3)cc2)nc(Nc2ccc(C#N)cc2)n1,> 27.7
3,COc1ccc(C(=O)c2ccccc2)c(Oc2ccnc(Nc3ccc(C#N)cc3)n2)c1,> 0.76
4,Cc1ccc(C(=O)c2cc(Cl)ccc2Oc2cc(C)nc(Nc3ccc(C#N)cc3)n2)cc1,> 26.6
5,COc1ccc(C(=O)c2ccccc2)c(Oc2nc(Nc3ccc(C#N)cc3)ncc2C)c1,> 7.42
6,Cc1cc(Oc2ccc(C(=O)c3ccc(O)cc3)cc2)nc(Nc2ccc(C#N)cc2)n1,> 32
7,COCCc1ccc(Oc2ccnc(Nc3ccc(C#N)cc3)n2)cc1,≥ 46.2
8,COCCc1ccc(Oc2nc(Nc3ccc(C#N)cc3)ncc2C)cc1,> 347
9,Cc1cc(C)cc(C(=O)c2cc(Cl)ccc2Oc2ccnc(Nc3ccc(C#N)cc3)n2)c1,> 28.8
10,CC(C)Nc1cccnc1N1CCN(C(=O)c2cc3cc(NS(C)(=O)=O)ccc3[nH]2)CC1 [DELAVIRDINE],> 36.2
11,N#Cc1ccc(Nc2nccc(Oc3ccc(OCc4ccccc4)cc3)n2)cc1,> 317
12,Cc1ccccc1C(=O)c1cc(Cl)ccc1Oc1nc(Nc2ccc(C#N)cc2)ncc1C,> 24.2
13,Cc1ccccc1C(=O)c1cc(Cl)ccc1Oc1ccnc(Nc2ccc(C#N)cc2)n1,> 28.8

# Biological target: Human immunodeficiency virus type 1 reverse transcriptase (Human immunodeficiency virus 1, UniProt Q72547)
# Assay: Inhibition of recombinant wild type HIV1 RT using poly(rA)/oligo(dT)16 as template after 40 mins by spectrofluorometric analysis
# Details: not given
row,SMILES,IC50 [µM]
1,Cc1cc(Oc2ccc(OCc3ccccc3)cc2)nc(Nc2ccc(C#N)cc2)n1,17.4
2,Cc1cc(Oc2ccc(C(=O)c3ccc(O)cc3)cc2)nc(Nc2ccc(C#N)cc2)n1,16.9
3,COCCc1ccc(Oc2ccnc(Nc3ccc(C#N)cc3)n2)cc1,2.69
4,COCCc1ccc(Oc2nc(Nc3ccc(C#N)cc3)ncc2C)cc1,1.27
5,Cc1cc(C)cc(C(=O)c2cc(Cl)ccc2Oc2ccnc(Nc3ccc(C#N)cc3)n2)c1,3.22
6,N#Cc1ccc(Nc2nccc(Oc3ccc(OCc4ccccc4)cc3)n2)cc1,31
7,Cc1ccccc1C(=O)c1cc(Cl)ccc1Oc1nc(Nc2ccc(C#N)cc2)ncc1C,5.23
8,Cc1ccccc1C(=O)c1cc(Cl)ccc1Oc1ccnc(Nc2ccc(C#N)cc2)n1,3.45

# Tested on: Human immunodeficiency virus 1
# Assay: Ratio of delavirdine EC50 to compound EC50 for HIV1 3B
# Assay type: functional
# Details: not given
row,SMILES,Ratio EC50
1,COCCc1ccc(Oc2nc(Nc3ccc(C#N)cc3)ncc2C)cc1,1.8
